Screens from PubChem BioAssay.
MEX-5 binding = C. elegans MEX-5 TCR-2 RNA binding activity | MEX-5/FITC-TCR2 RNA binding, fluorescence polarization; active compounds read low | 0.38% of 300,000 active | Q9XUB2 | AID 1832 | activity score (negative = inhibition of binding), % at 10 µM;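 active = inhibition past about -25% in most replicates, and total fluorescence under double the plate's negative control median, limit read from the data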;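 note: 0% = DMSO and -100% = 5 µM competing unlabeled TCR2 RNA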
VIM-2 inh = blocks Pseudomonas aeruginosa VIM-2 metallo-beta-lactamase; AID 1527; inhibition, % at 5.6 µM; 0.89% of 290,000 active; purified VIM-2, nitrocefin hydrolysis, epi-absorbance fluorescence;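 active = inhibition above the mean of all tested compounds plus 3 SD, cutoff set per screening run, cut at about 7.5% in these data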;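 note: red hydrolysis product quenches plate fluorescence so inhibitors raise well fluorescence; 0% = enzyme with DMSO and 100% = DMSO without enzyme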
BCLXL inh = Bcl-xL (human) inhibition; inhibition, % at 10.9 µM; GST-Bcl-xL / FITC-Bim BH3 peptide fluorescence polarization; 0.7% of 320,000 active;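 active = inhibition above the mean of all tested compounds plus 3 SD, cutoff set per campaign, cut at about 30% in these data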;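 note: 0% = DMSO wells and 100% = unlabeled Bim-BH3 peptide competitor; inhibitors lower millipolarization by displacing the labeled peptide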
IMP-1 inh = blocks Pseudomonas aeruginosa IMP-1 metallo-beta-lactamase; purified IMP-1, nitrocefin hydrolysis, epi-absorbance fluorescence; inhibition, % at 5.6 µM; 0.45% of 290,000 active;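 active = inhibition above the mean plus 3 SD of all compounds in the same screening run, cut at about 4.5% in these data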;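 note: 0% = IMP-1 with DMSO and 100% = DMSO wells lacking enzyme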
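Assay system: purified recombinant IMP-1 beta-lactamase. Input: IMP-1 0.2 nM before substrate addition. Buffer or medium: Zinc- and detergent-supplemented HEPES buffer, pH 7.1. Schedule: 25 °C, 15 min preincubation, 25 min reaction. Signal: Epi-absorbance fluorescence, 480 nm excitation, 530 nm emission. Evaluation: percent inhibition from optical density relative to buffer-blank wells.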
GLD-1 TGE inh = GLD-1-TGE RNA interaction inhibition (C. elegans); purified GLD-1 + fluorescein TGE RNA, fluorescence polarization; 0.44% of 320,000 active; Q17339; inhibition, % at 5.96 µM;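 active = percent inhibition above a per-plate cutoff, the plate mean of test compounds plus 3 SD, cut at about 30% in these data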;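 note: 0% = DMSO wells with GLD-1 and probe and 100% = wells lacking GLD-1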
Target sequence (Q17339 whole entry, looked up): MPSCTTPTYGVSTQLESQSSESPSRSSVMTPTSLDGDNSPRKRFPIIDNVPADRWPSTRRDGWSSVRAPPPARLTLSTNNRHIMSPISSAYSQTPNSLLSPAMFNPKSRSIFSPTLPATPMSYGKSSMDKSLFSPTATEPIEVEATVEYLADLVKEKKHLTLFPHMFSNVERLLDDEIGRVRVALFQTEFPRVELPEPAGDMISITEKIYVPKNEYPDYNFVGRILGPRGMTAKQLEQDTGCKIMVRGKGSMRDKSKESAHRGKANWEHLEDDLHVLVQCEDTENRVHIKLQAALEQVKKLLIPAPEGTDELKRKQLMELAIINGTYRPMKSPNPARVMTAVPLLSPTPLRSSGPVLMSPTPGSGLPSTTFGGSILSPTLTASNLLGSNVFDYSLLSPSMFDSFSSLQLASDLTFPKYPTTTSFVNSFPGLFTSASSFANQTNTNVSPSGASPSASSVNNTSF
EBV gp42 inh = EBV gp42 inhibition; inhibition, % (tested at 21.74 µM); Q1HVG2; 0.42% of 220,000 active; Fluorescence polarization binding assay, mP read-out; in the data active = inhibition above about 50%
Target sequence (Q1HVG2 whole entry, looked up): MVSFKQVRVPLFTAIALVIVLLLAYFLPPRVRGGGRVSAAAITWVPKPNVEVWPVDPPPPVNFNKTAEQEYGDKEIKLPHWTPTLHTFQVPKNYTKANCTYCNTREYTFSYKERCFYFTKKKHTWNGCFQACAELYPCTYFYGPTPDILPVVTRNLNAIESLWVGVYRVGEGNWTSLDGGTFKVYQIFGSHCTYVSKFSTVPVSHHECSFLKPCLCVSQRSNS
Numbers without * were called inactive. Shown are actives, neighbours in structure and some others; about 2.2% of the full set was active somewhere.

What do the screens show for `COc1ccccc1NC(=S)NCc1ccc2c(c1)cc(C)n2C`?
MEX-5 binding: -6; VIM-2 inh: -1; BCLXL inh: 10; IMP-1 inh: -3; GLD-1 TGE inh: 5; EBV gp42 inh: -14

How did COc1ccc(Nc2nc3ccccc3n3cnnc23)cc1Cl do in these assays?
MEX-5 binding: 4; VIM-2 inh: 1; BCLXL inh: -1; IMP-1 inh: -2; GLD-1 TGE inh: -1

What do the screens show for `CC(=O)OC[C@H]1O[C@@H](O[C@H]2C[C@]3(C)C(C[C@@H](O)C4C([C@]5(C)CC[C@@H](C(C)(C)O)O5)CC[C@]43C)[C@@]3(C)CC[C@H](O)C(C)(C)C23)[C@H](O[C@@H]2O[C@@H](C)[C@H](O)[C@@H](O)[C@H]2O)[C@@H](O)[C@@H]1O` (stereo partly drawn)?
GLD-1 TGE inh: 0

What do the screens show for `CC(C)c1cc[n+](-c2nc([O-])sc2C=O)cc1`?
MEX-5 binding: -22; VIM-2 inh: -1; BCLXL inh: 42*; IMP-1 inh: -4; GLD-1 TGE inh: 12; EBV gp42 inh: 30

Results for O=C1CCC/C(=N/NC(=O)c2sc3ccccc3c2Cl)C1 ?
MEX-5 binding: -27*; VIM-2 inh: 3; BCLXL inh: 2; IMP-1 inh: 2; GLD-1 TGE inh: 103*; EBV gp42 inh: -71

Results for CCOC(=O)C1=C(O)/C(=C/c2ccc(-c3ccccc3C(=O)O)o2)SC1=Nc1ccc(OC)cc1 ?
VIM-2 inh: 11*; IMP-1 inh: -4; EBV gp42 inh: -9

How did CCCCNC(=O)CN1CCC2(O)CCCCC2C1c1ccccc1OC (stereo not drawn) do in these assays?
MEX-5 binding: 0; VIM-2 inh: 1; BCLXL inh: 15; IMP-1 inh: -4; GLD-1 TGE inh: 79*; EBV gp42 inh: -2

What do the screens show for `CCN1CCN(C(=O)c2cc3c(-c4ccc(Cl)cc4)nn(C)c3s2)CC1`?
MEX-5 binding: 4; VIM-2 inh: 11*; BCLXL inh: 7; IMP-1 inh: 0; GLD-1 TGE inh: 2; EBV gp42 inh: -7

What do the screens show for `CCc1cc(=O)oc2cc(C)cc(OC(C)C(=O)NC3CC(C)(C)NC(C)(C)C3)c12` (stereo not drawn)?
MEX-5 binding: 3; VIM-2 inh: 2; BCLXL inh: -1; IMP-1 inh: -2; GLD-1 TGE inh: -6

Results for CCN(CC)S(=O)(=O)c1ccc(C(=O)NCC(=O)NCCCc2ccccc2)cc1 ?
MEX-5 binding: 3; VIM-2 inh: -3; IMP-1 inh: -2

What do the screens show for `CC(NC(=O)CCCc1nnc2n(C)c(=O)c3sccc3n12)c1ccccc1` (stereo not drawn)?
MEX-5 binding: 1; VIM-2 inh: 1; BCLXL inh: 5; IMP-1 inh: -2; GLD-1 TGE inh: -4

What do the screens show for `Fc1ccc(/C=N/NC2=Nc3cccc4cccc2c34)cc1`?
MEX-5 binding: -5; VIM-2 inh: 0; BCLXL inh: -1; IMP-1 inh: -1; GLD-1 TGE inh: -4; EBV gp42 inh: 57*

How did CC1CCC(NC(=O)c2ccc(NC(=O)CC3SC(N4CCCC4)=NC3=O)cc2)CC1 (stereo not drawn) do in these assays?
MEX-5 binding: 4; BCLXL inh: 4; GLD-1 TGE inh: -2

How did Cc1ccc(S(=O)(=O)C(C#N)=C2N(C)c3ccccc3N2C)cc1 do in these assays?
MEX-5 binding: -6; VIM-2 inh: 1; BCLXL inh: 25; IMP-1 inh: 0; GLD-1 TGE inh: -5; EBV gp42 inh: -1

What do the screens show for `CCc1cc2c(=O)n(Cc3ccco3)c(SCC(=O)N3CCCc4ccccc43)nc2s1`?
MEX-5 binding: 3; VIM-2 inh: 3; BCLXL inh: -3; IMP-1 inh: 6.0*; GLD-1 TGE inh: -3; EBV gp42 inh: -36

Results for O=C(CN1C(=O)S/C(=C\c2ccc(-c3cc(C(=O)O)ccc3Cl)o2)C1=O)Nc1ccc2c(c1)OCO2 ?
VIM-2 inh: -2; IMP-1 inh: 17*

What do the screens show for `CCC(CC)C1C(C#N)=C(N)Oc2cc(C)oc(=O)c21` (stereo not drawn)?
MEX-5 binding: 4; VIM-2 inh: -4; BCLXL inh: -2; IMP-1 inh: -1; GLD-1 TGE inh: 4; EBV gp42 inh: -8

How did CC(=O)Nc1ccc(N2CCc3c(C)c(C#N)c4nc5ccccc5n4c32)cc1 do in these assays?
MEX-5 binding: -14; VIM-2 inh: 2; BCLXL inh: 19; IMP-1 inh: -2; GLD-1 TGE inh: 11; EBV gp42 inh: 59*

Results for O=C(c1ccco1)N1CCN(Cc2cc(=O)c(OCc3ccc(F)cc3)co2)CC1 ?
MEX-5 binding: 2; BCLXL inh: 8; GLD-1 TGE inh: 6

What do the screens show for `N#CC12COC3(CCCCC3C1(C#N)C#N)OC2=N` (stereo not drawn)?
MEX-5 binding: -6; VIM-2 inh: -2; BCLXL inh: 63*; IMP-1 inh: -2; GLD-1 TGE inh: 74*; EBV gp42 inh: 5

What do the screens show for `O=C(c1ccccc1[N+](=O)[O-])N1CCN(c2ccc(N3CCOCC3)nn2)CC1`?
MEX-5 binding: -1; BCLXL inh: 4; GLD-1 TGE inh: 0

What do the screens show for `Cc1cccn2c(=O)c3cc(C(=O)NCC4CCCO4)c(=N)n(CCc4ccccc4)c3nc12` (stereo not drawn)?
MEX-5 binding: inconclusive; VIM-2 inh: 0; BCLXL inh: 12; IMP-1 inh: -4; GLD-1 TGE inh: -1

What do the screens show for `CCC(c1nnc(SCC(=O)Nc2ccc(C(C)=O)cc2)n1C1CCCCC1)N(C)C` (stereo not drawn)?
MEX-5 binding: 2; VIM-2 inh: 12*; BCLXL inh: 10; IMP-1 inh: -3; GLD-1 TGE inh: 8; EBV gp42 inh: -1

How did Cc1ccc(S(=O)(=O)CCc2ccncc2)cc1 do in these assays?
MEX-5 binding: -2; VIM-2 inh: 2; BCLXL inh: 6; IMP-1 inh: 0; GLD-1 TGE inh: -1

What do the screens show for `Cc1ccc2nc3c(c(Nc4cccc(O)c4)c2c1)CCC3`?
MEX-5 binding: 4; VIM-2 inh: 9.4*; BCLXL inh: 5; IMP-1 inh: -2; GLD-1 TGE inh: -4

Results for Cn1nc(-c2ccc(Cl)cc2)nc2c(=O)n(C)c(=O)nc1-2 ?
MEX-5 binding: -41*; VIM-2 inh: -3; BCLXL inh: 90*; IMP-1 inh: -2; GLD-1 TGE inh: 78*; EBV gp42 inh: 54*

How did CC(C)C(NC(=O)c1ccccc1F)C(=O)NCCCn1ccnc1 (stereo not drawn) do in these assays?
GLD-1 TGE inh: -4

How did COc1cc(/C=C2/S/C(=N/S(=O)(=O)c3ccccc3)NC2=O)c([N+](=O)[O-])cc1OC do in these assays?
MEX-5 binding: -5; VIM-2 inh: -1; BCLXL inh: 40*; IMP-1 inh: -2; GLD-1 TGE inh: 20; EBV gp42 inh: -10

How did CCOc1cccc(=O)c2c(C)n(Cc3ccccc3)c(C)c12 do in these assays?
MEX-5 binding: 0; VIM-2 inh: -2; BCLXL inh: 6; IMP-1 inh: 0; GLD-1 TGE inh: 5; EBV gp42 inh: -14

What do the screens show for `Cc1ccc(C)n1-c1cc([N+](=O)[O-])ccc1-n1ccnc1`?
VIM-2 inh: -3; BCLXL inh: 3; IMP-1 inh: -4; GLD-1 TGE inh: -8; EBV gp42 inh: -16
